The source of these data is ChEMBL document CHEMBL1147849, “Synthesis and recognition of novel isonucleoside triphosphates by DNA polymerases” (Bioorg Med Chem, 2007).

Usually Km stands for the concentration of substrate that gives half-maximal velocity.

SMILES strings stand for the structures. Activity calls are given as the source filed them. No cut-off for these calls is given here.

In assay [1] the test system is Thermus aquaticus. The experiment in a line: Inhibition of Thermus acquaticus DNA polymerase-mediated DNA synthesis assessed as DNA chain termination. Summed up:
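Taq polymerase primer extension: 25-mer template (A, T, G or C at the first target site) and 5′-FITC 17-mer primer, 20 pmol each. Buffer was 50 mM KCl, 10 mM Tris–HCl pH 9.0, 1.5 mM MgCl₂, 0.1% Triton X-100. Triphosphate or dNTPs 1 nmol each, 2 U enzyme, 50 °C for 1.5 h. Read-out by denaturing polyacrylamide gel electrophoresis.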

Assay [2] is described as follows: Inhibition of 9 Nm DNA polymerase-mediated DNA synthesis assessed as DNA chain termination. Summed up: (§1)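 25-mer template (four variants, each with A, T, G or C at the first target site) annealed to a 5′-FITC 17-mer primer, 20 pmol each. Annealing was done by cooling quickly from 90 to 0 °C in buffer: 10 mM KCl, 10 mM (NH₄)₂SO₄, 20 mM Tris–HCl pH 8.8, 2 mM MgSO₄, 0.1% Triton X-100. Reactions held triphosphate or dNTPs (1 nmol each) and 2 U polymerase, 50 °C, 1.5 h. Products were resolved by denaturing PAGE.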

Assay [3] can be described thus: Inhibition of Therminator DNA polymerase-mediated DNA synthesis assessed as DNA chain termination. Summed up: as §1
Assay [4] is described as follows: Inhibition of Vent(exo-) DNA polymerase-mediated DNA synthesis assessed as DNA chain termination. Summed up: as §1
Assay [5] in a line: Inhibition of Deep Vent(exo-) DNA polymerase-mediated DNA synthesis assessed as DNA chain termination. A digest of the protocol:
as §1

The nature of assay [6]: Activity of 9 Nm DNA polymerase enzyme. Summed up: (§2)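 Kinetics with 9°N DNA polymerase at 0.01 U/µL in the supplier's buffer. Primer was annealed to template 2 (T at the target site), 2 µM primer–template complex, with varying concentrations of dATP or the isonucleoside triphosphate.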
The nature of assay [7]: Ratio of Vmax to Km for 9 Nm DNA polymerase. Summed up:
as §2

On to `Nc1ccn([C@H]2CO[C@@H](CCOP(=O)(O)OP(=O)(O)OP(=O)(O)O)[C@@H]2O)c(=O)n1`, for which the outcome in assay [1] and in assay [2] was Active.

In the case of `Cc1cn([C@H]2CO[C@@H](CCOP(=O)(O)OP(=O)(O)OP(=O)(O)O)[C@@H]2O)c(=O)[nH]c1=O`, the result in assay [1] and in assay [2] was Active.

Consider `Nc1nc2c(ncn2[C@H]2CO[C@@H](CCOP(=O)(O)OP(=O)(O)OP(=O)(O)O)[C@@H]2O)c(=O)[nH]1`, for which the result in assay [1] and in assay [2] was Active.

`Nc1ncnc2c1ncn2[C@@H]1CO[C@H](COP(=O)(O)OP(=O)(O)OP(=O)(O)O)[C@H]1O`: the outcome in assay [1] and in assay [5] was Active. Moreover, the result in assay [2], in assay [3] and in assay [4] was inactive.

Regarding `C=CCOC[C@@H]1O[C@@H](COP(=O)(O)OP(=O)(O)OP(=O)(O)O)[C@H](O)[C@H]1n1cc(C)c(=O)[nH]c1=O`, the outcome in assay [1] and in assay [2] was Active.

Turning to `Nc1ncnc2c1ncn2[C@H]1C[C@H](O)[C@@H](COP(=O)(O)OP(=O)(O)OP(=O)(O)O)O1`, in assay [6], the Km was 0.78 µM and the Vmax is 6.73 %/min. The Vmax/Km in assay [7] was determined as 8.63e+06 M⁻¹.
